Measured values as given in publication PMC7302971 (Bioorganic chemistry, 2020).

Columns and labels:
HDAC8 = target: T1, HDAC8 (Homo sapiens, UniProt Q9BY41); experiment: Thermal shift assay; format: binding
T1 sequence (Q9BY41 1-377): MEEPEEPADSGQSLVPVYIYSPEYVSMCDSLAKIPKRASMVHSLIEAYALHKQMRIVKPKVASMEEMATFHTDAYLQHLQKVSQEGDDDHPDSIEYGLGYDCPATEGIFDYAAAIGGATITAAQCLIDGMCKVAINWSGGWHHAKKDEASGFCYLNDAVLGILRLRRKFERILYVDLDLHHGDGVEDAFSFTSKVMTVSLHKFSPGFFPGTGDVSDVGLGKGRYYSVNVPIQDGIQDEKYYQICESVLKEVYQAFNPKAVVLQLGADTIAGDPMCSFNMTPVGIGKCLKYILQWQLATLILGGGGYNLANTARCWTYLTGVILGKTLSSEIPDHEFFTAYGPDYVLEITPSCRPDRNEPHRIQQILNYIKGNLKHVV

HDAC6 = target: T2, HDAC6 (Homo sapiens, UniProt Q9UBN7); experiment: HDAC enzyme activity assay; format: biochemical
T2 sequence (Q9UBN7 1-1215): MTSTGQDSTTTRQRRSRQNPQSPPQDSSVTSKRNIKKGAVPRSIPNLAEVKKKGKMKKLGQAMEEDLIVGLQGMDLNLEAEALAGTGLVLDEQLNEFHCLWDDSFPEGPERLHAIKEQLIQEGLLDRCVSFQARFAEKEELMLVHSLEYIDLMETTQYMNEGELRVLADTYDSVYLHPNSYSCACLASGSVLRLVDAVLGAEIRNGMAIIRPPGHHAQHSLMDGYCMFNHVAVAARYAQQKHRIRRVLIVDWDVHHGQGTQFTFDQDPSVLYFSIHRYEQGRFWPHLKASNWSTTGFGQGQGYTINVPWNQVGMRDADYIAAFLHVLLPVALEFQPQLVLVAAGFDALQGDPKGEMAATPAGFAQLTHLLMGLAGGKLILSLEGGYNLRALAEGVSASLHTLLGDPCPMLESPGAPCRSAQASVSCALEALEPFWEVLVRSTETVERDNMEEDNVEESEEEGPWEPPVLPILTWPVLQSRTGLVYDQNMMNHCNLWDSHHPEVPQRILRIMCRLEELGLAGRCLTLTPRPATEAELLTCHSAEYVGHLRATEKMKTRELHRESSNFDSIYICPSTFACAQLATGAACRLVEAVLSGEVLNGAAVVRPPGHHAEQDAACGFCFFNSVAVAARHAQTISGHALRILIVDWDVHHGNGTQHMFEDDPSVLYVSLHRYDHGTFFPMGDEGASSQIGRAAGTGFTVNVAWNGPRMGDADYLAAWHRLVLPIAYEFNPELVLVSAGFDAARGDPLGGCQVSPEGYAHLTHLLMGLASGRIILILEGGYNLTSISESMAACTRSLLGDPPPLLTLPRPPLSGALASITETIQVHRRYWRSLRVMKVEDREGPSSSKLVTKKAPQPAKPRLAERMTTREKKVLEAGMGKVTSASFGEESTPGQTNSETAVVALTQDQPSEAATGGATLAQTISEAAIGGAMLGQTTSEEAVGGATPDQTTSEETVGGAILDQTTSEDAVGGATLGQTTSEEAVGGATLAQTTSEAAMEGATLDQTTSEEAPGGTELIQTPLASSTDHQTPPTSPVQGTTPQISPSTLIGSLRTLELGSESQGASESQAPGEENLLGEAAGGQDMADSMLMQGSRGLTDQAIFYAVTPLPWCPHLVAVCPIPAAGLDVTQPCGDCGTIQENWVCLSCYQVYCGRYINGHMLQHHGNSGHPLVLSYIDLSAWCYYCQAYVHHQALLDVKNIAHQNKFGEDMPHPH
Procedure, shortened: (§1)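 Commercial enzyme was preincubated with serial inhibitor dilutions for 60 min at 30 °C in 25 mM Tris-HCl pH 8.0, 75 mM KCl and 0.001% Pluronic F-127. Reaction was started with 50 μM Boc-Lys(acetyl)-AMC, run 60 min at 30 °C, and stopped with 4.17 μM SAHA. Trypsin (0.4 mg/ml) released AMC, read at Ex 350/Em 450 nm. IC50 came from a four-parameter logistic fit.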

HDAC3 = HDAC3 (Homo sapiens, UniProt O15379); experiment: HDAC enzyme activity assay; format: biochemical
Procedure, shortened: as §1

KCL-22 leukemia cells = experiment: Differential Nuclear Staining; format: cell-based, human; conditions: Homo sapiens, KCL-22, 48 h
Procedure, shortened: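 Cells were seeded at 10,000/well and exposed to test compound for 48 h at 1% (v/v) final DMSO. The first screen used a single concentration with controls in quadruplicate. Dose-response used 0.5–100 μM in triplicate. Controls: DMSO vehicle, hydrogen peroxide (positive), untreated (negative). Hoechst 33342 plus PI were added 2 h before automated imaging, and colocalised signal was scored as dead. […] Two-tailed t-test versus DMSO.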

CEM cells = experiment: Apoptosis by annexin V-FITC/PI flow cytometry; format: cell-based, human; conditions: compound at CC50 (IC50) concentration, 24 h
Procedure, shortened: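 CEM cells were seeded in 24-well plates and held overnight at 37 °C in CO2. Medium was replaced and cells were exposed to test compound for 24 h. Controls were untreated cells and 1% DMSO. Cells were PBS-washed and spun at 500 × g for 5 min at 4 °C, then resuspended in ice-cold binding buffer with annexin V-FITC and PI. They were kept 15 min on ice in the dark, diluted, and read by flow cytometry for live and apoptotic fractions.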

Chain of HDAC3 (O15379 whole entry): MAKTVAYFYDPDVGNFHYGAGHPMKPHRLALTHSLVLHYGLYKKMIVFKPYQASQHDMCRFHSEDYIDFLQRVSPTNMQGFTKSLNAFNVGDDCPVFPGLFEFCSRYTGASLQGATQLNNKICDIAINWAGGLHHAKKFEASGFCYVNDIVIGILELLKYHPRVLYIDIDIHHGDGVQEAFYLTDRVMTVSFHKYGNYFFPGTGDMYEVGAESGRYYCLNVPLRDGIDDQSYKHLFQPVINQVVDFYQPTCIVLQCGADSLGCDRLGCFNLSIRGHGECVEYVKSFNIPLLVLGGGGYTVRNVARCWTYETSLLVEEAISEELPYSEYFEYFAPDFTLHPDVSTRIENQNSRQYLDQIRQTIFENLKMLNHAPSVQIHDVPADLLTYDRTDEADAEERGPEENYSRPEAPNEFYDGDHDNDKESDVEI
Chain of HDAC3 (Q9Y618 395-489 partner limits assumed): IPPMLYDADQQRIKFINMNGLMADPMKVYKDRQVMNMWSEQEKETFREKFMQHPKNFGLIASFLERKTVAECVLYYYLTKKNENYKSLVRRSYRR

SMILES | Thermal shift (ΔT), stabilizing effect on HDAC8 (HDAC8) | IC50 (HDAC6) [µM] | IC50 (HDAC3) [µM] | CC50 (KCL-22 leukemia cells) [µM] | live cells (CEM cells) [%] | percent of apoptotic cells (CEM cells) [%]
O=C(CN1C(=O)SC(=Cc2ccccn2)C1=O)Nc1nc2ccccc2s1 [Compound P19, N-(benzo[d]thiazol-2-yl)-2-(2,4-dioxo-5-(pyridin-2-ylmethylene)thiazolidin-3-yl)acetamide] | about 0.3 °C | 17 | > 50 | 43.2 ± 0.23 | 30.86 | 60.97
Cc1c(NC(=O)CN2C(=O)SC(=Cc3ccccn3)C2=O)c(=O)n(-c2ccccc2)n1C [Compound P10, N-(1,5-dimethyl-3-oxo-2-phenyl-2,3-dihydro-1H-pyrazol-4-yl)-2-(2,4-dioxo-5-(pyridin-2-ylmethylene)thiazolidin-3-yl)acetamide] | did not confer significant stability to the protein | 26 | > 50 | 17.4 ± 2.4 | 29.89 | 55.19
